This note sets out measurements from ChEMBL document CHEMBL4602702, “Red-Emitting Dibenzodiazepinone Derivatives as Fluorescent Dualsteric Probes for the Muscarinic Acetylcholine M2 Receptor” (J Med Chem, 2020).

Assay [1] concerns the target T1, Muscarinic acetylcholine receptor M2 (Homo sapiens, UniProt P08172).
T1 sequence (P08172 whole entry): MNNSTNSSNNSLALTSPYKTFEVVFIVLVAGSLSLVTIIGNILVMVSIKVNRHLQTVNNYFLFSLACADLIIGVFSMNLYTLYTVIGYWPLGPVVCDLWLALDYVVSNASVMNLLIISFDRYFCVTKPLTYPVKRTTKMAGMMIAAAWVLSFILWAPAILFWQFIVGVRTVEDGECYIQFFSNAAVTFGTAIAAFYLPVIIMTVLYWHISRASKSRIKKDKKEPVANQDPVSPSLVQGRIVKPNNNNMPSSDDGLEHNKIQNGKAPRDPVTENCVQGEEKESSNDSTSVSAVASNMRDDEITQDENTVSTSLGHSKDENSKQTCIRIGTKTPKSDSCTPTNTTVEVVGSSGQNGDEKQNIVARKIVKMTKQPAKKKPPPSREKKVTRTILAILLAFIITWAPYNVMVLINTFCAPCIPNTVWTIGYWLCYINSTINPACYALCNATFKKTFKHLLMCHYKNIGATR
The assay is described as follows: Antagonist activity at human muscarinic M2 receptor expressed in HEK293 cells co-expressing HA-Galphaq/i5 assessed as inhibition of carbachol-induced IP1 accumulation at 22 degree C pre-incubated for 180 mins followed by carbachol addition and further incubated at 37 degree C for 90 mins by HTRF assay. Type of assay: functional, cell-based. In outline:
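HEK-hM2-Gαqi5-HA cells (transient transfection) preincubated with antagonist at 22 °C for 180 min, then carbachol 0.3 μM (≈EC80) added and incubation continued at 37 °C for 90 min. Readout is inhibition of IP1 accumulation as pIC50, mean ± SEM of n independent experiments, each in duplicate.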
Background: TR-FRET usually uses a lanthanide donor and a delayed reading to cut background.

Assay [2] addresses T1, Muscarinic acetylcholine receptor M2. Description: Binding affinity to human muscarinic M2 receptor expressed in […] cells at 22 +/- 1 degree C preincubated for 120 mins followed by atropine addition by flow cytometric saturation binding study. Format: cell-based. A general note: In flow cytometry, cells or beads pass a laser one at a time.
The target in assay [3] is T2, Muscarinic acetylcholine receptor M4 (Homo sapiens, UniProt P08173).
T2 sequence (P08173 whole entry): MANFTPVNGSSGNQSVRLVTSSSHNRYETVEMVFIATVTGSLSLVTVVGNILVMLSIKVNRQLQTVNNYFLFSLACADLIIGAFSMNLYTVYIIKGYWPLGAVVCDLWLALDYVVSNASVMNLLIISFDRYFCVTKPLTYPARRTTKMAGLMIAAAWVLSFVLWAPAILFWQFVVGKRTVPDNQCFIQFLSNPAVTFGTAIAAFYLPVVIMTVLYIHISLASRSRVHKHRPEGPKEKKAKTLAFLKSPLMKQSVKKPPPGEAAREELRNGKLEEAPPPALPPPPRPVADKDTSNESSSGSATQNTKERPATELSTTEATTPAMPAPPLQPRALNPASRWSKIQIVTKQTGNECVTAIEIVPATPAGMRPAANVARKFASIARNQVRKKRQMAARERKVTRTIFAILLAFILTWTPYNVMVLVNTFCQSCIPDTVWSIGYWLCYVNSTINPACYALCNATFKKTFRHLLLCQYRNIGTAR
The assay is described as follows: Displacement of [3H]-NMS from human muscarinic M4 receptor stably expressed in CHO-K9 cells by radioligand competitive binding assay. Type of assay: cell-based. In outline: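 Equilibrium competition binding at live CHO-hMxR cells with [3H]NMS at M1 0.2, M2 0.2, M3 0.2, M4 0.1, M5 0.3 nM. […] Four-parameter logistic fit converted to pKi; at least three experiments in triplicate (some two).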
A general note: Loss of bound radioactivity is the signal in a displacement assay; it reports binding, not function.

The target in assay [4] is T3, Muscarinic acetylcholine receptor M2 (Homo sapiens) (UniProt P08172).
T3 sequence (whole entry): T1 sequence (P08172 whole entry)
Description: Binding affinity to human muscarinic M2 receptor expressed in CHO-K9 cells assessed as dissociation rate constant at 22 +/- 1 degree C preincubated for 120 mins followed by atropine addition by flow cytometric saturation binding study. Type of assay: cell-based. A digest of the protocol: (§1)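 Dissociation followed by flow cytometry at 22 °C over 9 h. koff from three-parameter incomplete monophasic decline fit; three or four experiments in duplicate.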

For assay [5], the target named is T4, Muscarinic acetylcholine receptor M1 (Homo sapiens, UniProt P11229).
T4 sequence (P11229 whole entry): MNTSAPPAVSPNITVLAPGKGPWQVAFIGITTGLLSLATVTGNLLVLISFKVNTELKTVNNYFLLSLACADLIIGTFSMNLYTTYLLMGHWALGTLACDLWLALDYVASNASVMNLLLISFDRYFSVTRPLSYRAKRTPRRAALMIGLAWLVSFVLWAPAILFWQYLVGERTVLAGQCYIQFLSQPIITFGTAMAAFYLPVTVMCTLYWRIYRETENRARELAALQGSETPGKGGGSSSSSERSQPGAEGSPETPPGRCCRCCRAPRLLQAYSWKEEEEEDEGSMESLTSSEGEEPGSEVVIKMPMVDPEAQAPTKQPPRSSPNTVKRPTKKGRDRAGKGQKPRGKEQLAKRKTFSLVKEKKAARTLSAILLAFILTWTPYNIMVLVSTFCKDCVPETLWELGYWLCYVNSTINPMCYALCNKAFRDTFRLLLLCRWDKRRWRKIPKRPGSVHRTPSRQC
Description: Binding affinity to human muscarinic M1 receptor expressed in CHO-K9 cells incubated in dark measured after 60 mins by Hoechst H33342 dye based confocal plate reader assay. Format: cell-based. In outline: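 Live CHO-hMxR cells (M1 or M2) incubated with fluorescent ligand at 22 °C in the dark for 1 h, washed, then imaged at once by high-content confocal plate reader.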

Assay [6] concerns the target T1, Muscarinic acetylcholine receptor M2. Description: Antagonist activity at human muscarinic M2 receptor expressed in HEK293 cells co-expressing HA-Galphaq/i5 assessed as inhibition of carbachol-induced IP1 accumulation at 37 degree C pre-incubated for 30 mins followed by carbachol addition and measured after 60 mins by HTRF assay. Format: functional, cell-based.
In assay [7] the target is T2, Muscarinic acetylcholine receptor M4. The assay is described as follows: Antagonist activity at human muscarinic M4 receptor expressed in HEK293 cells co-expressing HA-Galphaq/i5 assessed as inhibition of carbachol-induced IP1 accumulation at 22 degree C pre-incubated for 180 mins followed by carbachol addition and further incubated at 37 degree C for 90 mins by HTRF assay. Type of assay: functional, cell-based.

Assay [8] has as its target T3, Muscarinic acetylcholine receptor M2 (Homo sapiens). Description: Binding affinity to human muscarinic M2 receptor expressed in CHO-K9 cells assessed as association rate constant at 22 +/- 1 degree C incubated under shaking condition in dark for 1 to 300 mins by flow cytometric saturation binding study. Type of assay: cell-based.
The target is the same in assay [9]. Description: Binding affinity to human muscarinic M2 receptor expressed in CHO-K9 cells assessed as dissociation rate constant at 22 +/- 1 degree C preincubated for 110 mins followed by atropine addition by flow cytometric saturation binding study. Format: cell-based. A digest of the protocol:
as §1

For assay [10], the target named is T1, Muscarinic acetylcholine receptor M2. The assay is described as follows: Binding affinity to human muscarinic M2 receptor expressed in […] cells at 22 +/- 1 degree C preincubated for 110 mins followed by atropine addition by flow cytometric saturation binding study. Format: cell-based.
For assay [11] the target is unchanged. The assay is described as follows: Binding affinity to human muscarinic M2 receptor expressed in […] cells at 22 +/- 1 degree C preincubated for 180 mins followed by atropine addition by flow cytometric kinetic binding study.
For assay [12], the target named is T2, Muscarinic acetylcholine receptor M4. Description: Binding affinity to human muscarinic M4 receptor expressed in […] cells incubated in dark at 22 degree C for 2 hrs by FACSCalibur flow cytometric saturation binding study. Format: cell-based.
The target in assay [13] is T4, Muscarinic acetylcholine receptor M1. The assay is described as follows: Binding affinity to human muscarinic M1 receptor expressed in CHO-K9 cells incubated in dark at 22 degree C for 2 hrs by FACSCalibur flow cytometric saturation binding study. Type of assay: cell-based.

By IC50 is commonly meant the midpoint of a concentration-inhibition curve. Broadly, the Kd is the equilibrium constant for the complex coming apart. Low readings indicate higher affinity, high ones lower affinity. The Ki is a measure of affinity in units of concentration, obtained from inhibition or displacement. Higher therefore signals lower affinity.

Molecules are shown by their SMILES.

Take `CC1(C)C(/C=C/C=C/C=C2/N(CCCCCC(=O)NCCNC(=O)CCc3cn(CCCCC4CCN(CC(=O)N5c6ccccc6NC(=O)c6ccccc65)CC4)cn3)c3ccc(S(=O)(=O)O)cc3C2(C)C)=[N+](CCCCS(=O)(=O)[O-])c2ccccc21.O=C(O)C(F)(F)F`: the IC50 was 57.5 nM in [1], 355 nM in [6] and 138 nM in assay [7]. Besides, the equilibrium dissociation constant (Kd) in assay [2] was 1.9 nM; in assay [5], 26.3 nM. The Ki in [3] was 4.47 nM. Further, the K was found to be 0.0069 min⁻¹ in assay [4] and 61700 M⁻¹ s⁻¹ in assay [8].

Regarding `CC1(C)C(/C=C/C=C/C=C2/N(CCCCCC(=O)NCc3cc(C(=O)NCCNC(=O)CCc4cn(CCCCC5CCN(CC(=O)N6c7ccccc7NC(=O)c7ccccc76)CC5)cn4)cc(C(=O)NCCNC(=O)CCc4cn(CCCCC5CCN(CC(=O)N6c7ccccc7NC(=O)c7ccccc76)CC5)cn4)c3)c3ccc(S(=O)(=O)O)cc3C2(C)C)=[N+](CCCCS(=O)(=O)[O-])c2ccccc21.O=C(O)C(F)(F)F.O=C(O)C(F)(F)F.O=C(O)C(F)(F)F`, the 50% inhibitory concentration (IC50) is 17.4 nM in assay [1], 24 nM in [6] and 37.2 nM in [7]. Also, the figures for the K in assay [9] and in assay [8] were 0.0031 min⁻¹ and 81700 M⁻¹ s⁻¹, respectively. For the same molecule, the Kd in assay [10] is 1.4 nM; in [5], 10 nM. Besides, in assay [3], affinity was put at a Ki of 2.88 nM.

Turning to `CC1(C)C(/C=C/C=C/C=C2/N(CCCCCC(=O)NCCN3CCN(CCCCC4CCN(CC(=O)N5c6ccccc6NC(=O)c6ccccc65)CC4)CC3)c3ccc(S(=O)(=O)O)cc3C2(C)C)=[N+](CCCCS(=O)(=O)[O-])c2ccccc21.O=C(O)C(F)(F)F.O=C(O)C(F)(F)F`, the results for the IC50 in assay [1], in [6] and in assay [7] were 38.9 nM, 224 nM and 102 nM, respectively. Moreover, the dissociation constant (Kd) in [11] was 0.48 nM; in assay [12], 9.55 nM; in [13] it was 6.46 nM. Besides, the affinity in assay [3] corresponds to a Ki of 2.14 nM. In addition, the K in assay [8] is 158000 M⁻¹ s⁻¹.
